Among the data in ChEMBL document CHEMBL2331285, “Optimization of 3,5-dimethylisoxazole derivatives as potent bromodomain ligands” (J Med Chem, 2013) are IC50, Ratio IC50 and Activity values, retold here.

Calls of active or inactive are those of the source. No cut-off for these calls is given here.

Broadly, the IC50 is the midpoint of a concentration-inhibition curve. High values mean weaker potency, low ones greater potency.

The subject of one assay is U2OS. Briefly: Cytotoxicity against human U2OS cells after 24 hrs by WST-1 assay. It is filed as functional, cell-based.
For the next assay, the system named is MV4-11. The experiment in a line: Cytotoxicity against human MV4-11 cells after 72 hrs by MTS assay. The settings on record: MV4-11, 72 h. The assay is classed as functional, cell-based. For orientation: Formazan colour is commonly taken as a measure of viable cells.
The next assay deals with HeLa. The experiment in a line: Cytotoxicity against human HeLa cells after 24 hrs by WST-1 assay. The assay is classed as functional, cell-based.
The target of a further assay is CREB-binding protein (Homo sapiens, UniProt Q92793). The experiment in a line: Binding affinity to CREBBP bromodomain (unknown origin) using H3K56Ac peptide by amplified luminescent proximity homogeneous assay.
Assay [1] deals with Bromodomain-containing protein 4 (Homo sapiens, UniProt O60885). Briefly: Binding affinity to human BRD4 bromodomain 1 using H4Ac4 peptide by amplified luminescent proximity homogeneous assay.
A further assay is filed under the species Homo sapiens. The experiment in a line: Selectivity ratio of IC50 for CREBBP bromodomain to IC50 for human BRD4 bromodomain 1 (unknown origin). The method in brief: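 IC50 ratio, both values from AlphaScreen peptide displacement (protein and peptide 50 nM each, duplicates, sigmoidal fit). BRD4(1) used biotinylated tetra-acetylated H4 peptide (SGRGK(Ac)GGK(Ac)GLGK(Ac)GGAK(Ac)RHRK-biotin); CREBBP used biotinylated H3K56Ac peptide.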

Assay [2] deals with NCI-H1975. Briefly: Cytotoxicity against human NCI-H1975 cells after 10 to 14 days by crystal violet staining based clonogenic survival assay. The assay is classed as functional, cell-based.
Assay [3] relates to NCI-H1975. The experiment in a line: Cytotoxicity against human NCI-H1975 cells after 72 hrs by MTS assay. The assay is classed as functional, cell-based. The settings on record: NCI-H1975, 72 h.
For a further assay, the system named is A549. Briefly: Cytotoxicity against human A549 cells after 72 hrs by MTS assay. It is filed as functional, cell-based. The settings on record: A549, 72 h.

CREB-binding protein, sequence (Q92793 whole entry): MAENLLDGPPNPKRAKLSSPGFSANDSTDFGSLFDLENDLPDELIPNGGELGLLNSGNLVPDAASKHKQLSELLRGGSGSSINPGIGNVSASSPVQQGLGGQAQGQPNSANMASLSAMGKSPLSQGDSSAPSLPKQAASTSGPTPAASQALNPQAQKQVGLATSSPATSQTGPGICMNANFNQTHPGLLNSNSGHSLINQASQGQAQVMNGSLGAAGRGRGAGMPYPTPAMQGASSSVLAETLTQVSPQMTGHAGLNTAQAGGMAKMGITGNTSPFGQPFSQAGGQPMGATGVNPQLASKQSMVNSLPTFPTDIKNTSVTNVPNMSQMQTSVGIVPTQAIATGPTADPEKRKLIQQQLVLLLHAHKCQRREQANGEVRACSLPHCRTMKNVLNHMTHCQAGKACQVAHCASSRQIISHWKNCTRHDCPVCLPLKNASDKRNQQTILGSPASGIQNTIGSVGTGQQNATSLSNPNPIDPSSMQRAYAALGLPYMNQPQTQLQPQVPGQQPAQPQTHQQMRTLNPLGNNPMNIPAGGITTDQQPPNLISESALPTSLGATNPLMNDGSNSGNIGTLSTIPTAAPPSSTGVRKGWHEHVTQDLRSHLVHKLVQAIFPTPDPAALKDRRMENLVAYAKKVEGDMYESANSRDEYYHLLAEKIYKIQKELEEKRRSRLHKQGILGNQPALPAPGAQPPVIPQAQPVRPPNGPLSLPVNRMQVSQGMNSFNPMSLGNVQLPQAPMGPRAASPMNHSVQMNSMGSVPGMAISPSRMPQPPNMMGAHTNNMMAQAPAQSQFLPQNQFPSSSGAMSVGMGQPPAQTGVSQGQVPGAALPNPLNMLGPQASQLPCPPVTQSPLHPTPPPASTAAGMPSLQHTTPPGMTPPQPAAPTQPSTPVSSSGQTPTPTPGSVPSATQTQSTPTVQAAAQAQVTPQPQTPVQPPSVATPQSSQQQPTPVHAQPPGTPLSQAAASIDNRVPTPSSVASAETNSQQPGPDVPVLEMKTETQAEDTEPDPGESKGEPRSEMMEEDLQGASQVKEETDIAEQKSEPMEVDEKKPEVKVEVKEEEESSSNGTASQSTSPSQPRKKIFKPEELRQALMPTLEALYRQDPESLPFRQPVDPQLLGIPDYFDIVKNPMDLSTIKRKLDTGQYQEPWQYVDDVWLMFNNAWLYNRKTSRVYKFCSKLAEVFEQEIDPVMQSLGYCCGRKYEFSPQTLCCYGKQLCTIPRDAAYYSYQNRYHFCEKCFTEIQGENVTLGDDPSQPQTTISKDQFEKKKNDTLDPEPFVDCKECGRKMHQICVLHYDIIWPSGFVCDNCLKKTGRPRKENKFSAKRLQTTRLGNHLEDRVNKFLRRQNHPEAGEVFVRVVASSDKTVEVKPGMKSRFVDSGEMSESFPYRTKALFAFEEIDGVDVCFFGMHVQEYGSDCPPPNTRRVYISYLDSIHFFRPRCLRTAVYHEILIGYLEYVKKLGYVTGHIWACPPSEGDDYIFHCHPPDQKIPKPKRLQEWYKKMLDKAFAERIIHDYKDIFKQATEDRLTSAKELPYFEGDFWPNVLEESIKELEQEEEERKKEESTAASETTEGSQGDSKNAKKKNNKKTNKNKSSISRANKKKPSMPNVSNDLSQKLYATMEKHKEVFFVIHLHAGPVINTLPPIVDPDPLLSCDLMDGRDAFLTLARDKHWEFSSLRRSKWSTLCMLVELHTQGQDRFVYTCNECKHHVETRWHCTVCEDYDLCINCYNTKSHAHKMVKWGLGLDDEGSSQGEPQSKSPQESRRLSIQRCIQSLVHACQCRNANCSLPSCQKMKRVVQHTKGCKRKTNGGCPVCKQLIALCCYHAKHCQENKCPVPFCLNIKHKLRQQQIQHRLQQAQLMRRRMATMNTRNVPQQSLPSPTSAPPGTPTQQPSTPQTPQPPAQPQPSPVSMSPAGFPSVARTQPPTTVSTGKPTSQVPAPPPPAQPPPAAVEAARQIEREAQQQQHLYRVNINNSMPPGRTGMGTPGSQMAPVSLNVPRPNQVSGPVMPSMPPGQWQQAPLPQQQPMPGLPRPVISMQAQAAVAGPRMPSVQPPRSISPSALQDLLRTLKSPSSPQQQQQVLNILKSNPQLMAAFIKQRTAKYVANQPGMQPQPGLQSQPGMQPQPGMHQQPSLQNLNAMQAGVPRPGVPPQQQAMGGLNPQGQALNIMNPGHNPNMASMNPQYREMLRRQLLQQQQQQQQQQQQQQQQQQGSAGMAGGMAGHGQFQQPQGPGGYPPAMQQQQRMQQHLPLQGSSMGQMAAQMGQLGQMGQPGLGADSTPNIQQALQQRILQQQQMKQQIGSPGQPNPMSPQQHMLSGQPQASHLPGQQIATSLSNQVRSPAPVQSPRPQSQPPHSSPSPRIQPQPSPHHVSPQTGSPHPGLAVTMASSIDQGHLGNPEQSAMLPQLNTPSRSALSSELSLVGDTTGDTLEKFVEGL

For the compound `Cc1sc2c(c1C)C(c1ccc(Cl)cc1)=N[C@@H](CC(=O)OC(C)(C)C)c1nnc(C)n1-2`, the IC50 was > 100000 nM with U2OS, 242 nM in the assay on MV4-11 and > 100000 nM in the assay on HeLa.
In the case of `Cc1noc(C)c1-c1cc(OCCO)cc(C(O)c2ccccc2)c1` (stereo not given), the IC50 on CREB-binding protein came out at 2810 nM; in [1], 1170 nM.
On the same counts, the results for `COc1cc(-c2c(C)noc2C)cc(C(O)c2ccccc2)c1` (stereo not given) are 3960 nM and 1360 nM.
Regarding `COCCOc1cc(-c2c(C)noc2C)cc(C(O)c2ccccc2)c1` (stereo not given), the IC50 on CREB-binding protein was 2070 nM; in [1] it was 1380 nM.
As for `CCOc1cc(-c2c(C)noc2C)cc(C(O)c2ccccc2)c1` (stereo not given), the IC50 on CREB-binding protein was found to be 4100 nM; in assay [1] it was 640 nM. Further, in the assay listed under Homo sapiens, the Ratio IC50 turned out to be 6.
`Cc1noc(C)c1-c1cc(O)cc(C(=O)c2ccccc2)c1`: in [1], the IC50 stood at 544 nM.
As to `Cc1noc(C)c1-c1cc(O)cc(C(O)c2ccccc2)c1` (racemic), the IC50 in the assay with U2OS is > 100000 nM; with NCI-H1975 [3] it was > 10000 nM; in the assay on A549, > 10000 nM; in the assay on HeLa, > 100000 nM. Besides, in the assay with NCI-H1975 [2], the outcome was Active.
On to `CC(=O)Oc1cc(-c2c(C)noc2C)cc(C(O)c2ccccc2)c1` (racemic), for which the IC50 in the assay with U2OS was > 100000 nM; at CREB-binding protein, 2480 nM; in the assay on NCI-H1975 [3], > 10000 nM; with A549 it was > 10000 nM; in the assay on HeLa, > 100000 nM. Further, the outcome in the assay with NCI-H1975 [2] was Active.
On to `CCOc1cc(-c2c(C)noc2C)cc(C(C)O)c1` (stereo not given), for which the Ratio IC50 in the assay filed under Homo sapiens came out at 6.
